TRPC4 act: activators of mouse TRPC4 channel; Q9QUQ5; HEK293 TRPC4beta/mu-opioid, Fluo4 calcium fluorescence; stronger effect = higher value; B-score at 10 µM; 310,000 compounds, 0.49% hits;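 active = B-score above 5 SD of library B-scores, and initial fluorescence ratio not above library mean plus 5 SD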;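 also: positive B-score marks a calcium rise read as TRPC4 activation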
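Assay system: HEK293 cells stably co-expressing mouse TRPC4beta and mu-opioid receptor / Timing: Fluo4 dye loading 45 min at room temperature, 110 s recording / Signal: Fluo4 calcium-sensitive dye fluorescence, kinetic, 1 Hz baseline / Read-out: integrated baseline-normalised fluorescence ratio, converted to per-well B score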
TRPC6 act: activators of mouse TRPC6 channel | 310,000 compounds, 0.13% hits | Q61143 | AID 2550 | B-score at 10 µM | HEK293-TRPC6 membrane potential dye fluorescence; stronger effect = higher value;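 active = B-score of the integrated fluorescence ratio above library mean plus 3 SD, and starting fluorescence ratio within library mean plus 5 SD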;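 also: higher score means more depolarization so channel activation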
TRPC6 inhibitor: mouse TRPC6 channel inhibition; Q61143; HEK293-TRPC6, membrane potential dye, ACh-evoked depolarization; stronger effect = lower value; B-score at 10 µM; 310,000 compounds, 1.1% hits; AID 2553;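 active = B-score under library mean minus 3 SD, initial fluorescence not abnormally high, positive integrated signal ratio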;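 also: B-score derived from integrated fluorescence ratio over the kinetic read; more negative B-score means stronger inhibition of depolarization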
CR mimetic SO: caloric restriction mimetics inhibiting age-related superoxide in yeast; S. cerevisiae aged cells, superoxide DHE fluorescence; stronger effect = lower value; superoxide response (% of plate mean), % at 10 µM; 330,000 compounds, 0.18% hits; AID 2690;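 active = superoxide response under a set limit, about three screen SD below normal, cut at about 65% in these data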;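 also: yeast aged for seven days with compound at 30 °C before DHE staining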
TRPC4 potent: allosterically enhances the mouse TRPC4 cation channel; AID 2227; HEK293 TRPC4beta/mu-opioid, DAMGO EC20, Fluo-4 Ca2+ flux; stronger effect = higher value; 310,000 compounds, 0.42% hits; B-score at 10 µM;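 active = B-score of calcium response area above 5 SD of library B-scores, with initial fluorescence ratio within 5 SD of library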
TRPC4 inh: TRPC4 (mouse) channel inhibition; Q9QUQ5; AID 2247; B-score at 10 µM; HEK293 TRPC4beta/mu-opioid, DAMGO-evoked Fluo4 calcium flux; stronger effect = lower value; 300,000 compounds, 0.39% hits;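 active = B-score over 3 SD under the library average, no early fluorescence shift, positive overall ratio signal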
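Assay system: HEK293 cells with stable TRPC4beta plus mu-opioid receptor expression. Dosing: single dose. Measured by: Fluo4 Ca2+ flux fluorescence. Also added: DAMGO in two steps, submaximal then maximal. Read-out: B score from integrated Fluo4 fluorescence ratio.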
Large screens that a line does not name were inactive. An excerpt weighted towards active compounds, which were near 2.3% of everything screened.

O=C(O)c1ccc(NC2=C(Cl)C(=O)c3ccccc3C2=O)cc1	TRPC4 inh -5
COc1ccc(NC(=O)c2c[nH]n3c(=O)cc(C4CCN(C(=O)OC(C)(C)C)CC4)nc23)cc1Cl	TRPC4 inh -7
O=C1CN=C(Nc2cccc(C(F)(F)F)c2)N1C1CCCC1	TRPC4 inh -6
CCCn1c(N2CCN(S(=O)(=O)Cc3ccccc3)CC2)nc2ccccc21	TRPC4 potent 22
COC(=O)c1cc(NC2c3ccccc3C(=O)N2Cc2ccco2)cc(C(=O)OC)c1 (centres undefined)	none (no result: TRPC4 act, TRPC6 act, TRPC6 inhibitor, TRPC4 potent, TRPC4 inh)
CC[C@H](NC(=O)c1c(C)c(-c2ccccc2)nc2ccccc12)c1ccccc1	TRPC6 act 13.2
C/C(=N\Nc1ccccn1)c1ccc2c(c1)OCO2	none
Cc1nc(-c2cccc(S(=O)(=O)N3CCOCC3)c2)cs1	none
CCC(C)NC(=O)CSc1nc2cc(S(=O)(=O)N3CCOCC3)ccc2n1CC (centres undefined)	none
COc1ccc(NC(=O)COC(=O)CCNC(=O)c2ccco2)cc1Cl	none (no result: TRPC4 act, TRPC6 act, TRPC6 inhibitor, TRPC4 potent, TRPC4 inh)
Cc1ccc2oc(C(=O)N3CCC(C(N)=O)(N4CCCCC4)CC3)c(C)c2c1	none
COc1cc(NC(=O)Nc2c(C)n(C)n(-c3ccccc3)c2=O)cc(OC)c1OC	none
CN(C)C(CNC(=O)c1ccc(Br)cc1)c1ccco1 (centres undefined)	TRPC4 act 63
CC(NS(=O)(=O)OCC(Cl)(Cl)Cl)c1ccc(Br)cc1 (centres undefined)	TRPC4 potent 15
OCCNc1nc(NCc2ccccc2)c2ccccc2n1	TRPC4 inh -6
O=[N+]([O-])c1ccc(C[n+]2cccc(O)c2)cc1	TRPC4 act 168
C(=N\N1CCOCC1)/c1ccsc1	none
COc1ccccc1-c1cc(-c2ccccc2)nc(=O)[nH]1	TRPC4 potent 21
CCN(CC)CCn1c(=N)n(CC(O)COc2cccc(C)c2)c2ccccc21 (centres undefined)	TRPC4 inh -5
O=C(C1CCN(S(=O)(=O)c2cccnc2)CC1)N1CCN(c2ccc(Cl)cc2)CC1	TRPC4 act 63, TRPC4 inh -6
O=C(c1cnn2c(C(F)F)cc(-c3ccccc3)nc12)N1CCSCC1	none
CC(C)CCNC(=O)CN1C(=O)NC(c2ccccc2)(c2ccccc2)C1=O	none
O=S(=O)(c1ccc(Br)cc1Cl)N1CCN(CCO)CC1	TRPC4 act 83
Oc1[nH]c2ccccc2c1C1=NCCCCC1	none
CCOc1ccc(-n2c(C)c(C(=O)OC)c3cc(O)ccc32)cc1	none
COc1cccc(NC(=S)NCc2ccccc2)c1	none
Cc1ccc(S(=O)(=O)NC(=O)N2CCN(Cc3c(F)cccc3Cl)CC2)cc1	TRPC4 potent 21
Cc1c(NC(=O)C2(c3ccccc3)CCOCC2)c(=O)n(-c2ccccc2)n1C	none
CCCCOc1c(Cl)cc(CNC(C)(C)CO)cc1OCC	none
CCC(C)NC(=O)C1CCN(CCCc2ccccc2)CC1 (centres undefined)	none
Cc1c2ccccc2nc2c(F)c(N(C)C)c(F)c(F)c12	none
Cc1ccc(C)c(N2CCN(C(=O)C3CCCN(c4ncnc5c4nc4n5CCCCC4)C3)CC2)c1 (centres undefined)	TRPC4 potent 15
CCCn1c(=O)c(C(=O)NNC(=O)c2ccccc2[N+](=O)[O-])c(O)c2ccccc21	none
COc1ccc(OCC(=O)N2c3ccc(C)cc3C3CN(C)CCC32)cc1 (centres undefined)	none
CCCCOc1ncnc2c1[nH]c1ccc(C)cc12	none
COc1ccc(S(=O)(=O)Nc2ccc3c(c2)OCO3)cc1C	none
COc1cccc(CNC(=O)CCC2CCCN(Cc3cc(Cl)ccc3O)C2)c1 (centres undefined)	TRPC4 inh -7
CN(C)CC/C=C1/c2ccc(F)cc2Sc2ccc(Cl)cc21	TRPC6 inhibitor -5.84
CC(C)CN(C(=O)COC(=O)/C=C/c1ccccc1)C1CCS(=O)(=O)C1 (centres undefined)	none (no result: TRPC4 act, TRPC6 act, TRPC6 inhibitor, TRPC4 potent, TRPC4 inh)
O=S1(=O)CCC(N=Cc2ccc(-c3ccc(Cl)cc3)o2)C1 (centres undefined)	none
O=C1CC(c2ccc(F)cc2)CC(O)=C1C=NCCN1CCNCC1 (centres undefined)	none
CCCN1C(=O)/C(=C/c2ccncc2)SC1=S	none
C=CCNC(=O)COC(=O)CCC(=O)c1cccs1	none
CCOCc1cn(CC(=O)c2ccc(Cl)cc2)c(C)nc1=N	TRPC4 inh -8
CCCCCc1cc(=O)oc2c(C(CCN3CCCC(C)C3)c3ccc(N(C)C)cc3)c(OC)cc(OC)c12 (centres undefined)	none
O=C(N/N=C/c1cccnc1)c1ccccc1OCc1ccc(Cl)cc1	TRPC4 act 100, TRPC4 inh -6
Cc1cc(C)nc(/N=C(\N)Nc2ccccc2-c2ccccc2)n1	TRPC4 inh -6
Cc1ccc2nc(N(CCCN(C)C)C(=O)c3ccc(S(=O)(=O)N(C)C)cc3)sc2c1	none
CCOC(=O)CC(NC(=O)c1cc2cc(Br)ccc2oc1=O)c1cccc([N+](=O)[O-])c1 (centres undefined)	TRPC4 potent 26
CCCCCc1cc(=O)oc2c(C(CCN(CC)CC)c3ccc(N(C)C)cc3)c(OC)cc(OC)c12 (centres undefined)	TRPC4 potent 11
CC(NCCC1(Cc2ccccc2Cl)CCOC(C)(C)C1)c1cccs1 (centres undefined)	TRPC4 act 68
CC1CCCCN1C(=O)CN1CCN(S(=O)(=O)c2ccc(Br)cc2Cl)CC1 (centres undefined)	none (no result: TRPC4 act, TRPC6 act, TRPC6 inhibitor, TRPC4 potent, TRPC4 inh)
Cc1cc(C(=O)CCC(=O)Nc2ncccc2C)c(C)s1	none
c1ccc(Nc2c3c(nc4ccccc24)CCC3)cc1	none
CCN(CC)CCCNC(=O)C1c2ccccc2C(=O)N(CCOC)C1c1ccc(F)cc1 (centres undefined)	none
Cc1ccn2c(CNCCCn3cccn3)c(C(=O)N3CCCCCC3)nc2c1	TRPC4 inh -7
Cc1cc(NCc2ccccc2)nc2ccccc12	TRPC4 act 51, TRPC4 inh -7
O=C(CSCc1cccc(Cl)c1)N1CCN(Cc2ccc3c(c2)OCO3)CC1	TRPC4 inh -7
C=CCc1cc(Cl)ccc1OCCCNC(C)C	none
Clc1ccc2c(c1)-c1nnc(Br)n1-c1ccccc1S2	TRPC4 inh -6

Source: PubChem BioAssay (several laboratories)
